Where two headings read alike, the source gives them in different places. Ends that are not written are not given here.
What was measured:
[1] = diluted WSS from periodontally healthy individuals, HPLC, ref McDonald et al. 8, cited from earlier work
[2] = Degradation mode of histatins in pooled 1:10 diluted WSS, cationic PAGE; assay type: in vitro ADME, human; details: 100 μg/mL, 37 °C
In short: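 Unstimulated whole saliva from adolescents (n = 8/group: spastic CP with gingivitis, no CP/no gingivitis, no CP with gingivitis) was held on ice ≤3 h, spun at 1,500×g for 2 min then 14,000×g for 20 min at 4 °C, and the supernatant stored at -80 °C. Supernatant was diluted 1:10 in distilled water and pooled by group. Synthetic histatin 1 or 5 (final 100 μg/mL) was incubated at 37 °C for 0–48 h, with aliquots boiled 5 min. Samples were dried, desalted, and run on 20% cationic PAGE; band intensity was compared with time zero.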

[3] = cited from earlier work
[4] = assay type: in vitro ADME, human; details: for % BD (mean ± S.D.): all groups and time points

DSHEKRHHGYRRKFHEKHHSHREFPFYGDYGSNYLYDN [histatin 1]
intact protein degraded ([1]; 0.5 h): 28% | intact protein degraded ([1]; 2 h): 83% | time after which degradation fragments were observed on cationic PAGE ([2]; pooled G2 WSS diluted 1:10): 8 h | time after which degradation fragments were observed on cationic PAGE ([2]; pooled G3 WSS diluted 1:10): 8 h | histatin 1 degraded ([3]; 1.5 h of incubation with WSS): approximately 50% | time after which totally degraded ([3]; incubation with WSS): 40 h | speed of degradation, G1 relative to G2 and G3 ([4]; during a 48 h interval, 1:10 diluted WSS): 1.78 times | remaining at 48 h, 100 μg/mL ([4]; human, individual whole saliva supernatant (WSS) diluted 1:10): 56% | metabolised at 4 h, 100 μg/mL ([4]; human, whole saliva supernatant (WSS) diluted 1:10, reduction in band density, G2 and G3 (stated together), 1:10 diluted WSS, 37 °C, printed as after 4 h of incubation): ~14% | % BD (mean ± S.D.) ([4]; saliva of female subjects, 1:10 diluted WSS): 79.3 ± 23.6% | % BD (mean ± S.D.) ([4]; saliva of male subjects, 1:10 diluted WSS): 77.6 ± 20.9%

From PMC9421316 (Heliyon, 2022)
